Reference: article PMC12207910 (European journal of pharmaceutical sciences : official …, 2024)
Read-outs that look alike come from different tables or passages of the source. Non-standard residues stand in square brackets, D forms with d. Residues, ends and D or L forms follow the SMILES beside them. Dip = N[C@H](C(=O)O)C(c1ccccc1)c1ccccc1; hArg = N=C(N)NCCCC[C@H](N)C(=O)O; Agp = N=C(N)NC[C@H](N)C(=O)O

What was measured:
MRSA (ATCC BAA-1556) = conditions: cited from earlier work
S. aureus (ATCC 29213) [1] = conditions: cited from earlier work
E. coli (ATCC 25922) [2] = conditions: cited from earlier work
[3] = test system: human red blood cells (hRBC); conditions: cited from earlier work
[4] = test system: P. aeruginosa (ATCC 27883); conditions: cited from earlier work
[5] = test system: human red blood cells (hRBC); assay: Hemolytic activity; type: cell-based; conditions: concentration at which 50% hemolysis was observed
E. coli (ATCC 25922) [6] = conditions: highest MIC of three independent experiments
S. aureus (ATCC 29213) [7] = conditions: highest MIC of three independent experiments
[8] = test system: Escherichia coli (ATCC BAA-2452), NDM-1
[9] = test system: Pseudomonas aeruginosa (ATCC 10145)
[10] = test system: Klebsiella pneumonia (ATCC 13883)
E. coli (ATCC BAA-2452) = type: cell-based, Escherichia coli; conditions: E. coli (ATCC BAA-2452)
[11] = test system: E. coli (ATCC 25922) and E. coli (ATCC BAA-2452); assay: Resistance development study, repeated exposure; type: cell-based; conditions: E. coli strains; 18 exposures
[12] = test system: Acinetobacter baumannii (ATCC BAA1605), ciprofloxacin resistant; conditions: Ciprofloxacin resistant strain
[13] = test system: Pseudomonas aeruginosa (ATCC BAA-1744), imipenem resistant; conditions: Imipenem resistant strain
[14] = test system: Klebsiella pneumonia (ATCC BAA-2470), carbapenem resistant; conditions: Carbapenem resistant strain
[15] = test system: E. coli (ATCC BAA-2452) biofilm; assay: Antibiofilm activity, XTT assay; type: cell-based, Escherichia coli
Summary of the method: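 Bacterial suspensions at 5×10^5 CFU/mL in MH broth were grown 24 h at 37 °C to form biofilms, then washed twice with PBS. […] Biofilms were rewashed, then given XTT plus phenazine methosulfate for 1 h in the dark at 37 °C, and A492 was read. Percentage decrease versus untreated wells; triplicate, run twice.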

[16] = test system: P. aeruginosa (ATCC 27883); conditions: highest MIC of three independent experiments

Compound: c[Arg-Arg-Arg-Arg-Nal-Nal-Nal] [8b]
- MIC MRSA (ATCC BAA-1556) (MRSA (ATCC BAA-1556)): 3.1 µg/mL
- MIC S. aureus (ATCC 29213) (S. aureus (ATCC 29213) [1]): 3.1 µg/mL
- MIC E. coli (ATCC 25922) (E. coli (ATCC 25922) [2]): 25 µg/mL
- HC50 [3]: 80 µg/mL
- MIC P. aeruginosa (ATCC 27883) [4]: 12.5 µg/mL

Compound: N=C(N)NCCCC[C@@H]1NC(=O)[C@H](CCCNC(=N)N)NC(=O)[C@H](CCCCNC(=N)N)NC(=O)[C@H](C(c2ccccc2)c2ccccc2)NC(=O)[C@H](Cc2c[nH]c3ccccc23)NC(=O)[C@H](C(c2ccccc2)c2ccccc2)NC(=O)[C@H](CCCNC(=N)N)NC1=O [7c, c[hArg-Arg-hArg-Arg-Dip-Trp-Dip]] (cyclo([Dip]W[Dip][hArg]R[hArg]R))
- HC50 [5]: 160 µg/mL

Compound: N=C(N)NC[C@@H]1NC(=O)[C@H](CNC(=N)N)NC(=O)[C@H](CNC(=N)N)NC(=O)[C@H](C(c2ccccc2)c2ccccc2)NC(=O)[C@H](Cc2c[nH]c3ccccc23)NC(=O)[C@H](C(c2ccccc2)c2ccccc2)NC(=O)[C@H](CNC(=N)N)NC1=O [7a, c[Agp-Agp-Agp-Agp-Dip-Trp-Dip]] (cyclo([Agp][Agp][Agp][Agp][Dip]W[Dip]))
- HC50 [5]: 240 µg/mL

Compound: N=C(N)NCCC[C@@H]1NC(=O)[C@H](CCCNC(=N)N)NC(=O)[C@H](C(c2ccccc2)c2ccccc2)NC(=O)[C@H](Cc2c[nH]c3ccccc23)NC(=O)[C@H](C(c2ccccc2)c2ccccc2)NC(=O)[C@H](CCCNC(=N)N)NC1=O [1b, c[Arg-Arg-Arg-Dip-Trp-Dip]] (cyclo([Dip]RRR[Dip]W))
- HC50 [5]: 75 µg/mL

Compound: N=C(N)NCCC[C@@H]1NC(=O)[C@H](CCCNC(=N)N)NC(=O)[C@H](CCCNC(=N)N)NC(=O)[C@H](Cc2c[nH]c3ccccc23)NC(=O)[C@H](C(c2ccccc2)c2ccccc2)NC(=O)[C@H](Cc2c[nH]c3ccccc23)NC(=O)[C@H](CCCNC(=N)N)NC1=O [5a, c[Arg-Arg-Arg-Arg-Trp-Dip-Trp]] (cyclo([Dip]WRRRRW))
- HC50 [5]: 220 µg/mL

Compound: N=C(N)NCCC[C@@H]1NC(=O)[C@H](CCCNC(=N)N)NC(=O)[C@H](CCCNC(=N)N)NC(=O)[C@H](C(c2ccccc2)c2ccccc2)NC(=O)[C@H](C(c2ccccc2)c2ccccc2)NC(=O)[C@H](Cc2c[nH]c3ccccc23)NC(=O)[C@H](CCCNC(=N)N)NC1=O [3a, c[Arg-Arg-Arg-Arg-Trp-Dip-Dip]] (cyclo([Dip][Dip]RRRRW))
- HC50 [5]: 85 µg/mL

Compound: cyclo(RRRR[Dip][Dip][Dip]) [8a]
- MIC MRSA (ATCC BAA-1556) (MRSA (ATCC BAA-1556)): 3.1 µg/mL
- MIC S. aureus (ATCC 29213) (S. aureus (ATCC 29213) [1]): 3.1 µg/mL
- MIC E. coli (ATCC 25922) (E. coli (ATCC 25922) [2]): 12.5 µg/mL
- HC50 [3]: 70 µg/mL
- MIC P. aeruginosa (ATCC 27883) [4]: 12.5 µg/mL

Compound: CC(C)C[C@@H]1NC(=O)[C@H](C(c2ccccc2)c2ccccc2)NC(=O)[C@H](CCCNC(=N)N)NC(=O)[C@H](CCCNC(=N)N)NC(=O)[C@H](CCCNC(=N)N)NC(=O)[C@H](CCCNC(=N)N)NC(=O)[C@H](C(c2ccccc2)c2ccccc2)NC1=O [6a, c[Arg-Arg-Arg-Arg-Dip-Leu-Dip]] (cyclo([Dip]L[Dip]RRRR))
- HC50 [5]: 155 µg/mL

Compound: N=C(N)NCCC[C@@H]1NC(=O)[C@H](CCCNC(=N)N)NC(=O)[C@H](Cc2c[nH]c3ccccc23)NC(=O)[C@H](C(c2ccccc2)c2ccccc2)NC(=O)[C@H](C(c2ccccc2)c2ccccc2)NC(=O)[C@H](CCCNC(=N)N)NC1=O [1c, c[Arg-Arg-Arg-Dip-Dip-Trp]] (cyclo([Dip][Dip]WRRR))
- HC50 [5]: 65 µg/mL

Compound: N=C(N)NCCC[C@@H]1NC(=O)[C@H](CCCNC(=N)N)NC(=O)[C@H](Cc2c[nH]c3ccccc23)NC(=O)[C@H](C(c2ccccc2)c2ccccc2)NC(=O)[C@H](C(c2ccccc2)c2ccccc2)NC(=O)[C@H](CCCNC(=N)N)NC(=O)[C@H](CCCNC(=N)N)NC1=O [3c, c[Arg-Arg-Arg-Arg-Dip-Dip-Trp]] (cyclo([Dip][Dip]WRRRR))
- HC50 [5]: 100 µg/mL

Compound: Polymyxin B
- MIC E. coli (ATCC 25922) (E. coli (ATCC 25922) [6]): 0.7 µg/mL
- MIC S. aureus (ATCC 29213) (S. aureus (ATCC 29213) [7]): 0.7 µg/mL
- MIC Escherichia coli (ATCC BAA-2452) [8]: 0.7 µg/mL
- HC50 [5]: >500 µg/mL
- MIC Pseudomonas aeruginosa (ATCC 10145) [9]: 0.7 µg/mL
- MIC Klebsiella pneumonia (ATCC 13883) [10]: 6.2 µg/mL
- MIC CaCl2 (E. coli (ATCC BAA-2452); CaCl2 2 mM): 0.7 µg/mL
- MIC KCl (E. coli (ATCC BAA-2452); KCl […]): 0.7 µg/mL
- MIC Control (E. coli (ATCC BAA-2452); MH media without salt ions or serum): 0.7 µg/mL
- MIC MgCl2 (E. coli (ATCC BAA-2452); MgCl2 1 mM): 1.5 µg/mL
- MIC NH4Cl (E. coli (ATCC BAA-2452); NH4Cl 6 mM): 0.7 µg/mL
- MIC NaCl (E. coli (ATCC BAA-2452); NaCl 150 mM): 0.7 µg/mL
- MIC FBS (25%) (E. coli (ATCC BAA-2452); fetal bovine serum 25%): 3.1 µg/mL
- change in MIC after repeated exposure (resistance development) [11]: negligible changes in the MIC values
- MIC Acinetobacter baumannii (ATCC BAA1605) [12]: 0.7 µg/mL
- MIC Pseudomonas aeruginosa (ATCC BAA-1744) [13]: 0.7 µg/mL
- MIC Klebsiella pneumonia (ATCC BAA-2470) [14]: 1.5 µg/mL
- reduction in biofilm mass ([15]; at 2× the MIC): 61%
- reduction in biofilm mass ([15]; at MIC): 46%
- MIC P. aeruginosa (ATCC 27883) [16]: 0.7 µg/mL

Compound: N=C(N)NCCC[C@@H]1NC(=O)[C@H](CCCNC(=N)N)NC(=O)[C@H](CCCNC(=N)N)NC(=O)[C@H](C(c2ccccc2)c2ccccc2)NC(=O)[C@H](C(c2ccccc2)c2ccccc2)NC(=O)[C@H](Cc2c[nH]c3ccccc23)NC1=O [1a, c[Arg-Arg-Arg-Trp-Dip-Dip]] (cyclo([Dip][Dip]RRRW))
- HC50 [5]: 50 µg/mL
